# Assay outcomes deposited in PubChem by several laboratories.
# A selection: hits, their analogues and other compounds. The true share with any hit is near 7.6%.
# HEK293 NFkB inh – inhibitors of the PMA/ionomycin-induced NF-kB reporter in HEK293 cells | AID 465 | 62,000 compounds, 0.21% hits | inhibition, % at 3 µM | HEK-293 NF-kB luciferase reporter, luminescence;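 active means inhibition above the mean of all tested compounds plus 3 SD, cut at about 40% in these data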;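 further: 0% = stimulated DMSO wells and 100% = 10 µM reference inhibitor 5653914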
#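 Reagent: PMA plus ionomycin mix as NF-kB-activating stimulus. Assay system: NF-kB luciferase reporter HEK-293 cells. Technique: luminescence from luciferase substrate reagent. Incubation: 1 h compound pre-incubation, 16 h PMA/ionomycin at 37 °C. Benchmarks: DMSO only as uninhibited control, 10 µM reference inhibitor as full inhibition. Repeats: tested once.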
# M1 agonist – agonists of M1 muscarinic receptor; CHO-M1 cells, Fluo-4 calcium fluorescence, agonist mode; hits give high values; B-score at 10 µM; 64,000 compounds, 3% hits; AID 626;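 active means fluorescence rise, raw or as B-score row- and column-corrected plate score, outside the 99.7% band of its plate's samples, either direction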
# Jurkat viability – cytotoxicity toward Jurkat cells. Jurkat E6.1 viability, ATP luminescence, 48 h. inhibition, % at 4 µM. 56,000 compounds, 1.2% hits;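 active means inhibition above the mean inhibition of all tested compounds plus 3 SD, cut at about 28% in these data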
# M1 antagonist – antagonists of rat M1 muscarinic receptor; AID 628; CHO-M1 cells, Fluo-4 calcium, ACh EC80 antagonist mode; hits give low values; B-score at 10 µM; 64,000 compounds, 3.4% hits; P08482;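 active means calcium fluorescence response, raw or row-and-column corrected B-score, differing from the plate sample mean either way at a set confidence level, mostly lower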
# D1 mod – allosteric modulators of human D1 dopamine receptor | P21728 | HEK293 D1, CRE-luciferase, dopamine EC30 potentiation; actives deviate in either direction | B-score at 10 µM | 58,000 compounds, 5.9% hits;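 active means luminescence count or its row- and column-corrected plate score outside the 99.7% band of the plate's sample wells, on either side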
# DAT uptake mod – changed human dopamine transporter uptake under cocaine IC80; AID 449768; Q01959; LLC-PK1 hDAT cells, [14C]-dopamine uptake with cocaine IC80; actives deviate in either direction; 110,000 compounds, 1.3% hits; B-score at 10 µM;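 active means Z score or B-score, a plate-position-corrected score, falls beyond the plate's 99.7% confidence bounds, in either direction; inactive means both scores lie inside the 99.7% bounds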;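 further: scored against the spread of the other compound wells on the same plate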
# Target sequence (Q01959 whole entry, looked up): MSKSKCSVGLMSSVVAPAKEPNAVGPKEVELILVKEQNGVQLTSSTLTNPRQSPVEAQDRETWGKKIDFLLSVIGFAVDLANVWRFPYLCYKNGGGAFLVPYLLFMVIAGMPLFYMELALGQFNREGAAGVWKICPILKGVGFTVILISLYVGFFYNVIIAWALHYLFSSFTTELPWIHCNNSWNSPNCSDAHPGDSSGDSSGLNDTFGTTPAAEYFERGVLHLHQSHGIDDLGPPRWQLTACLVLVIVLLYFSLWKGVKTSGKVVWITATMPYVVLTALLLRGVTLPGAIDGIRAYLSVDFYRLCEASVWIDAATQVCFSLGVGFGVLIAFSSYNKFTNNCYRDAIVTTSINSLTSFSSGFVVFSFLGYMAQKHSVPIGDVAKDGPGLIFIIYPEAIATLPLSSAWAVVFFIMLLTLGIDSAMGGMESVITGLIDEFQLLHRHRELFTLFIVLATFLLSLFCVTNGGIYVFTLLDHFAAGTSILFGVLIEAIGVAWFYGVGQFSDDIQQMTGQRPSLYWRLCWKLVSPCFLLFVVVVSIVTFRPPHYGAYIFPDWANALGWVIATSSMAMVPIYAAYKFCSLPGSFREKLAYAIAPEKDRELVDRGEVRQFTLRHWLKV
# D1 PAM confirm – D1 receptor (human) allosteric modulation, confirmed; shares compounds with D1 mod; HEK293 D1 CRE-luciferase, dopamine EC30 potentiation; hits give high values; luminescence at 10 µM; 2,200 compounds, 88% hits; AID 642;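 active means luminescence in either of two replicates above the same-plate mean plus 3 SD of the low-dose dopamine control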
# D1 no dopamine – D1 (human) signaling in absence of dopamine; luminescence at 10 µM; 1,900 compounds, 0.8% hits; HEK293 D1 CRE-luciferase, luminescence, no dopamine; hits give high values; shares compounds with D1 mod; in the data active means luminescence above about 3900
# Isoprot counter – counter-screen for D1 modulators: isoproterenol response in HEK293 cells. shares compounds with D1 mod. HEK293 D1 CRE-luciferase, isoproterenol EC30 counter-screen. calls only at 10 µM. 2,200 compounds, 63% hits. AID 647;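 active means luminescence in either replicate above plate mean of wells with a partly effective reference agonist dose plus 3 SD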;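 further: isoproterenol raises cAMP through native beta-adrenoceptor Gs so signal bypasses D1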
# The depositor's hits bear a star; i = inactive; / = no result given; + = active, no number.
SMILES,HEK293 NFkB inh,M1 agonist,Jurkat viability,M1 antagonist,D1 mod,DAT uptake mod,D1 PAM confirm,D1 no dopamine,Isoprot counter
CCOCC(=O)Nc1ccccc1C(=O)OCC,5,0.37,-13,0.38,2.9,0.64,/,/,/
CCn1c(SCC(=O)OCc2ccccc2)nc2c1c(=O)n(C)c(=O)n2C,11,-0.15,0,-0.6,3.9*,0.42,5976,1308,i
COc1ccc(-c2cc(C(=O)N/N=C/c3ccc(OC)c(COCC(F)(F)C(F)F)c3)c3ccccc3n2)c(OC)c1,/,/,/,/,/,-0.18,/,/,/
COc1ccc(CN2C(=O)c3ccccc3C2C(=O)NCc2cccnc2)c(OC)c1 (stereo not drawn),0,1.4,-5,-0.36,-1.2,-0.69,/,/,/
O=C1Nc2ccccc2C1=O,/,/,/,/,/,-0.039,/,/,/
CC1CCc2c(sc3ncnc(N4CCOCC4)c23)C1 (stereo not drawn),/,-1.3,/,-0.43,17*,0.43,13928*,1504,+
COc1ccc(OC)c2c(C)cc(N3CCN(C(=O)c4ccc(F)cc4)CC3)nc12,11,1.6,1,-0.46,1.2,0.53,/,/,/
Cc1cc2n(n1)C(c1ccc3c(c1)OCO3)Nc1ccccc1-2 (stereo not drawn),0,0.84,-1,-0.033,11*,-0.36,17556*,/,+
NC(=O)c1ccsc1NC(=O)COc1ccccc1,-7,1,1,-0.54,1.2,-0.21,/,/,/
CC1(C)CC(=O)C(CCC(=O)c2ccccc2)C(C)(C)N1 (stereo not drawn),16,-0.64,4,-0.023,4.7*,0.099,4348,1672,i
CCOC(=O)C1=C(NC(=O)c2ccc(Br)o2)Nc2ccccc2N=C1,10,-0.24,6,0.51,19*,1.1,24204*,1580,+
O=C(CCCc1nc2ccccc2s1)N1CCN(S(=O)(=O)c2cccs2)CC1,24,-0.67,10,-0.67,4.2*,-0.074,8136*,1520,i
Cc1ccc(NC2c3ncccc3C(=O)N2Cc2ccc(F)cc2)cc1 (stereo not drawn),9,-1.3,2,-0.27,7.5*,0.25,10592*,/,+
O=C(NCc1ccc(OC(F)(F)F)cc1)C1CC(c2ccc(C(F)(F)F)cc2)=NO1 (stereo not drawn),/,/,/,/,/,-0.71,/,/,/
CSC1=NC(NCCCO)c2c(sc3c2CC(C)(C)OC3)N1 (stereo not drawn),8,1.6,5,-0.38,3.9*,0.41,11400*,1504,i
CC(=O)/C(=N/Nc1cccc(Cl)c1)N1CCOCC1,/,/,/,/,/,-0.69,/,/,/
CN1CCN(c2ccc(Cl)cc2NC(=O)c2cccc(S(=O)(=O)N(C)C)c2)CC1,11,-0.051,2,-0.98,5.2*,0.26,13264*,1580,i
COc1ccccc1NC(=O)N(Cc1ccc2c(c1)OCO2)Cc1nc2ccccc2c(=O)[nH]1,-3,2.1,2,1.2,4.9*,0.53,5620*,1528,i
CCOC(=O)C1=C(C)NC(=O)NC1c1ccc(C)o1 (stereo not drawn),17,0.63,8,1.3,-0.0049,0.78,/,/,/
Cn1nc(-c2ccc(Cl)cc2)c2cc(C(=O)NCCCN3CCOCC3)sc21,11,-1,5,0.12,-0.44,-0.46,/,/,/
Cc1cc2n(n1)C(c1ccccc1)Nc1ccccc1-2 (stereo not drawn),25,0.47,1,0.17,14*,-0.021,14996*,1724,+
COC(=O)c1c(-c2ccc(F)cc2)csc1NC(=O)c1ccco1,/,-0.91,/,1.5,3.3*,-0.3,8568*,1648,i
COc1ccc(OC)c(/C=N/c2oc(-c3ccco3)c(-c3ccco3)c2C#N)c1,17,-0.22,-5,-0.00024,9.5*,-1.8,16404*,1712,i
CCCCCn1c(SCC(=O)OC)nc2c1c(=O)[nH]c(=O)n2C,2,-0.13,-6,-0.071,4.2*,-1,14176*,1660,i
CC1CCN(c2nc3c(c(=O)[nH]c(=O)n3C)n2Cc2ccccc2)CC1,18,0.37,2,-0.41,7.9*,0.28,16032*,1452,+
SMILES,HEK293 NFkB inh,M1 agonist,Jurkat viability,M1 antagonist,D1 mod,DAT uptake mod,D1 PAM confirm,D1 no dopamine,Isoprot counter
COC(=O)CSc1nc2c(c(=O)[nH]c(=O)n2C)n1CCC(C)C,11,0.46,-2,0.54,5.2*,-1.1,12872*,1692,+
Cc1cccc(Cn2c(=O)n(Cc3ccco3)c(=O)c3ccccc32)c1,20,0.75,-4,-0.34,12*,0.79,22552*,1708,+
CCOC(=O)C1=C(C)NC(=O)NC1c1ccc(OC(=O)c2ccco2)c(OC)c1 (stereo not drawn),5,-0.64,-4,0.12,0.64,0.3,/,/,/
CCc1c(C)nc2ncnn2c1Nc1ccc(C)c(C)c1,/,/,/,/,/,0.74,/,/,/
COC(=O)c1oc2ccc(Br)cc2c1-n1cccc1,9,-0.087,1,-0.39,8.3*,0.013,6260*,1564,+
CCOc1nc(NCc2ccco2)nc(Nc2ccc(OC)cc2)n1,5,1.7,8,0.53,4.5*,0.6,10436*,1588,+
Cc1cc(C(=O)CSc2nnc(-c3cccs3)n2Cc2ccccc2)c(C)n1C,5,-0.033,8,0.2,-0.45,0.82,/,/,/
O=C1CC(c2ccccc2)Sc2ccccc2N1 (stereo not drawn),27,-0.28,0,0.35,26*,-0.59,18012*,1352,+
O=C(C1CCCN(S(=O)(=O)c2cccc3nsnc23)C1)N1CCc2ccccc21 (stereo not drawn),16,-0.69,8,-0.1,2.7,/,/,/,/
COc1cccc(NC(=O)CSC2=C(C#N)C(c3ccco3)C3=C(CCCC3=O)N2)c1 (stereo not drawn),/,0.43,/,-0.008,/,-0.3,/,/,/
CCOc1ccc(C(=O)Nc2nncs2)cc1OCC,-2,1.4,5,-2,10*,-0.44,18420*,1592,+
COc1cc(OC)cc(C(=O)Nn2cc(C(=O)N3CCN(C)CC3)c3ccccc3c2=O)c1,9,0,/,0,2.9*,0.92,5944*,1800,i
COCCn1c(N)c(C(=O)OCc2ccccc2)c2nc3ccccc3nc21,6,0.73,7,-0.49,0.89,2.8,/,/,/
Cc1ccc(N2C(=O)c3ccc(N)cc3C2=O)cc1C,-28,-1.5,-7,1.3,-0.76,-0.52,/,/,/
N#Cc1nc(-c2cccs2)oc1NCc1ccccc1Cl,/,-0.086,/,-0.28,/,/,/,/,/
CCCC(=O)c1ccc(N2CCN(S(=O)(=O)c3ccccc3)CC2)c(F)c1,9,0.0069,3,1.2,4.8*,-1.7,4444,1352,i
CCOC(=O)c1ccc(Oc2cc(C)nc(SC)n2)cc1,17,0.97,75*,0.77,3*,0.42,8484*,1628,i
O=C1N=C2SCCN2/C1=C\c1ccc(Cl)cc1,/,/,/,/,/,-0.8,/,/,/
